Screening data (PubChem BioAssay)
Most compounds without a hit are left out; they make up all but 3.6% or so of the library.
EBNA-1 inh – blocks EBNA-1 binding to DNA. AID 1950. inhibition, % at 14.8 µM. EBNA-1 DNA binding, fluorescence polarization. 300,000 tested, 0.34% active; in the data active means inhibition above about 28%
GRIN3A LBD mod – modulates the human NR3A ligand-binding domain; 340,000 tested, 2.5% active; NR3A LBD differential scanning fluorimetry, Tm shift; 0% = protein alone, 100% = glycine-bound protein; Tm shift relative to glycine control, % at 25 µM;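 active means melting temperature shift of at least 10% of the positive control shift, at one fixed dose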
FGF22 binding – FGF22 (human) thermal shift binding. activity (Tm shift, normalised), % at 9.99 µM. recombinant FGF22 thermal shift, SYPRO orange fluorescence; percent of sucrose octasulfate shift, DMSO zero. 340,000 tested, 1.5% active;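 active means mean Tm shift, scaled 0 neutral to 100 positive control, at about 1.3% or above, every replicate too, limit read from the data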
Target sequence (Q9HCT0 whole entry, looked up): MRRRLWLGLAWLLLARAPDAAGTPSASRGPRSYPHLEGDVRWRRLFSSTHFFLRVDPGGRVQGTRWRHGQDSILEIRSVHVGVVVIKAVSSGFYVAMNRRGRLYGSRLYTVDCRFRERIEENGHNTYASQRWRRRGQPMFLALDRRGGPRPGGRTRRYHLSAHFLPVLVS
HCV NS3 hel inh – inhibitors of Hepatitis C virus NS3 helicase; AID 1800; NS3 helicase DNA unwinding, Cy5 molecular beacon fluorescence; 290,000 tested, 0.56% active; inhibition, % at 10.9 µM;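 active means inhibition above the mean of all tested compounds plus 3 SD, set per campaign, cut at about 35% in these data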;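 further: 0% = DMSO wells and 100% = thioflavine S control wells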
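assay system = NS3 helicase fragment of HCV | buffer or medium = MOPS pH 6.5, MgCl2, DTT, Tween20, BSA | timing = 60 min unwinding reaction at 25 °C after ATP addition | signal = Cy5 beacon fluorescence read at start and 1 h | read-out basis = % inhibition of unwinding | control set = low DMSO, high thioflavine S at 110 µM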
ZTA counter – counter-screen for EBNA-1 inhibitors: inhibitors of Epstein-Barr virus ZTA; ZTA-DNA binding, fluorescence polarization; inhibition, % at 11 µM; 320,000 tested, 0.15% active; AID 2234; in the data active means inhibition above about 33%
Target sequence (P03206 whole entry, looked up): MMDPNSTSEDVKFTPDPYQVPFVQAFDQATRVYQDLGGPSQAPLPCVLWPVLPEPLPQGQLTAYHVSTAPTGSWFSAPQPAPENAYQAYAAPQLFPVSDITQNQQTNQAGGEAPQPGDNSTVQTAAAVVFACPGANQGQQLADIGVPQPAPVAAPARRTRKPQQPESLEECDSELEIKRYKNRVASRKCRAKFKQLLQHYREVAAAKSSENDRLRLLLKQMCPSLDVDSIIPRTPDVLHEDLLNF
DNA FID counter-1 – counter-screen for HCV NS3 helicase inhibitors: DNA intercalator displacement. inhibition, % at 7.9 µM. DNA fluorescent intercalator displacement, fluorescence. AID 1845. 290,000 tested, 0.17% active;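 further: 0% = vehicle and 100% = reference compound; higher means more ethidium bromide displaced from hairpin DNA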
NS3 helicase cf – confirmation of Hepatitis C virus NS3 helicase inhibitors; shares compounds with HCV NS3 hel inh; NS3 helicase DNA unwinding, Cy5 molecular beacon fluorescence; inhibition, % at 10.9 µM; 1,600 tested, 31% active; AID 1943;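 active means inhibition above the mean of all tested compounds plus 3 SD, cutoff set per campaign, cut at about 36% in these data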
DNA FID counter-2 – displaces DNA intercalator in HCV helicase counter-screen | DNA fluorescent intercalator displacement, fluorescence | shares compounds with HCV NS3 hel inh | inhibition, % at 7.9 µM | 1,600 tested, 4% active;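 further: 0% = vehicle and 100% = reference compound; higher means more displacement of ethidium bromide from the DNA hairpin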
FID counter DR – counter-screen for HCV NS3 helicase inhibitors: DNA intercalator displacement dose response; fluorescent intercalator displacement from DNA, fluorescence; IC50, µM; shares compounds with HCV NS3 hel inh; 120 tested, under 10 active; call rule not given here
* hit, by the source's call. Unless noted, no stated cut-off is given here; in the data, active means inhibition above about 37%; inactive means the rest.

For C[C@@H]1CN([C@@H](C)CO)C(=O)c2cc(NC(=O)NC3CCCCC3)ccc2O[C@H]1CN(C)C(=O)NC1CCCCC1 the results were FGF22 binding 0.
For CCn1c(=O)c(CCC(=O)NCC2CCCO2)c(C)c2c(C)nn(-c3ccc(C)cc3)c21 (configuration not stated) the results were EBNA-1 inh -7, GRIN3A LBD mod 0, FGF22 binding 0, HCV NS3 hel inh 37*, ZTA counter -27, DNA FID counter-1 -16, NS3 helicase cf -16 and DNA FID counter-2 -44.
`O=C1NC(=S)S/C1=C\c1ccc(SCc2ccccc2)o1` gave EBNA-1 inh -8, GRIN3A LBD mod -5, HCV NS3 hel inh 47*, ZTA counter 15, DNA FID counter-1 -10, NS3 helicase cf 81* and DNA FID counter-2 22.
`COc1cccc(NC(=O)N2C[C@H](O)COC[C@@H]3O[C@H](CC(=O)NC4CCC4)CC[C@H]32)c1` gave FGF22 binding 0.
Screening Cc1ccc(OCC(=O)N/N=C\c2ccc(-c3cccc(C(=O)O)c3)o2)c(C)c1 returned EBNA-1 inh -2, GRIN3A LBD mod 12*, HCV NS3 hel inh 43*, ZTA counter 0, DNA FID counter-1 -33, NS3 helicase cf 91* and DNA FID counter-2 -13.
Screening CN(C)C(CNc1ncnc2sccc12)c1cccs1 (configuration not stated) returned EBNA-1 inh -7, GRIN3A LBD mod 1, FGF22 binding 0, HCV NS3 hel inh 74*, ZTA counter -15, DNA FID counter-1 8, NS3 helicase cf -13 and DNA FID counter-2 4.
For N#C[C@H]1[C@@H](c2ccccc2)[C@H](CO)N1C(=O)Cc1ccccc1 the results were FGF22 binding 0.
Screening CCCCCC(=O)N/N=C/c1ccc([N+](=O)[O-])o1 returned EBNA-1 inh -11, GRIN3A LBD mod -1, FGF22 binding 0, HCV NS3 hel inh 39*, ZTA counter 6, DNA FID counter-1 -10, NS3 helicase cf -10 and DNA FID counter-2 2.
Screening COC(=O)c1c(-c2ccc(C)cc2)csc1NC(=O)C1CC=CCC1C(=O)O (configuration not stated) returned EBNA-1 inh -7, GRIN3A LBD mod -1, HCV NS3 hel inh 39*, ZTA counter 6, DNA FID counter-1 -42, NS3 helicase cf 53* and DNA FID counter-2 -22.
CS(=O)(=O)Nc1ccc2c(c1)[C@H]1C[C@H](CC(=O)NCc3ccc(-c4ccccc4)cc3)O[C@@H](CO)[C@H]1O2 was read as FGF22 binding 0.
O=C(c1ccc(S(=O)(=O)NCc2ccco2)cc1)N1CCN(c2ccc(F)cc2)CC1 was read as GRIN3A LBD mod -2, FGF22 binding 0 and ZTA counter -4.
`CCC(=O)N1CCC2(CC1)CN(S(=O)(=O)c1ccccc1)[C@H](CO)c1[nH]c3cc(OC)ccc3c12` gave FGF22 binding 0.
`C[C@H](CO)N1C[C@H](C)[C@@H](CN(C)Cc2ccncc2)OCCCC[C@H](C)Oc2ccc(NC(=O)c3ccccc3)cc2C1=O` gave FGF22 binding 0.
C[C@@H]1CN([C@H](C)CO)C(=O)c2cc(NC(=O)NC3CCCCC3)ccc2O[C@@H](C)CCCCO[C@H]1CN(C)Cc1ccc(C(F)(F)F)cc1 was read as FGF22 binding 0.
Screening CC(=O)c1cccc(NC(=O)NCCc2ccc(Cl)cc2)c1 returned EBNA-1 inh 5, GRIN3A LBD mod -11, FGF22 binding 0, HCV NS3 hel inh 4, ZTA counter -5 and DNA FID counter-1 -16.
`C[C@H](CO)N1C[C@H](C)[C@H](CN(C)CC2CC2)Oc2ccc(NC(=O)CCC(F)(F)F)cc2CC1=O` gave FGF22 binding -1.
Screening O=C(C[C@H]1CC[C@@H]2[C@H](COC[C@H](O)CN2C(=O)c2ccccc2)O1)Nc1nccs1 returned FGF22 binding 0.
`O=C(COC(=O)/C=C/c1ccco1)Nc1ncc(C(F)(F)F)cc1Cl` gave EBNA-1 inh -1, GRIN3A LBD mod -7, FGF22 binding 0, HCV NS3 hel inh 55*, ZTA counter 13, DNA FID counter-1 -21, NS3 helicase cf 7 and DNA FID counter-2 -18.
`CC(C)(C)C(C(Oc1ccc(Cl)cc1)n1cncn1)n1nnnc1C(c1cccc(Cl)c1)N1CCCCC1` (configuration not stated) gave EBNA-1 inh -21, HCV NS3 hel inh 39*, ZTA counter 6, DNA FID counter-1 -40, NS3 helicase cf -8 and DNA FID counter-2 -30.
c1ccc2c(NC3CCCC3)nnc(NC3CCCC3)c2c1 was read as EBNA-1 inh -11, GRIN3A LBD mod 0, HCV NS3 hel inh 5, ZTA counter -3 and DNA FID counter-1 0.
For CC(=O)c1cccc(NC(=O)c2ccoc2C)c1 the results were EBNA-1 inh -6, GRIN3A LBD mod -1, FGF22 binding 1, HCV NS3 hel inh 6, ZTA counter -8 and DNA FID counter-1 -6.
Cc1ccccc1NC(=O)c1sc2nc3c(c(-c4ccco4)c2c1N)CCCC3 was read as EBNA-1 inh 10, GRIN3A LBD mod 0, HCV NS3 hel inh 44*, ZTA counter 6, DNA FID counter-1 -23, NS3 helicase cf -12 and DNA FID counter-2 -27.
Screening CN1[C@@H]2Cn3c(cccc3=O)[C@H]1[C@@H](C(=O)NCC1CCCCC1)[C@@H]2CO returned FGF22 binding 0.
Cc1cc(C)nc(OC(C(=O)O)C(OCc2ccccc2)(c2ccccc2)c2ccccc2)n1 (configuration not stated) was read as EBNA-1 inh 8, GRIN3A LBD mod 0, FGF22 binding 0, HCV NS3 hel inh 37*, ZTA counter 8, DNA FID counter-1 -35, NS3 helicase cf 74* and DNA FID counter-2 -40.
For CN(C)S(=O)(=O)c1cccc(NC(=S)N/N=C/c2cc(Br)ccc2O)c1 the results were EBNA-1 inh -1, GRIN3A LBD mod 12*, FGF22 binding 0, HCV NS3 hel inh 46*, ZTA counter 0, DNA FID counter-1 -17, NS3 helicase cf 53* and DNA FID counter-2 12.
Screening Cc1ccc(C)c2[nH]c(=O)c(C(c3nnnn3CCc3ccccc3)N3CCOCC3)cc12 (configuration not stated) returned EBNA-1 inh -18, GRIN3A LBD mod -2, HCV NS3 hel inh 6, ZTA counter 5 and DNA FID counter-1 -20.
